Measured values as given in ChEMBL document CHEMBL4765448, “Multiple biological active 4-aminopyrazoles containing trifluoromethyl and their 4-nitroso-precursors: Synthesis and evaluation” (Eur J Med Chem, 2020).
pIC50: −log10 of the molar value. In brackets after ≈: the same amount, converted by molar mass. Several values for one entry are separate records, joined by “and”; a condition that tells them apart may be missing. Identical values can stand only once. Activity calls are given as the source filed them. The calls are words filed in the database; no cut-off is given here.

Columns and labels:
[1] = tested on: Mycobacterium tuberculosis; assay: Antitubercular activity against Mycobacterium tuberculosis H37Rv; assay type: functional
How it was run: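 Mycobacterium tuberculosis strain H37Rv; minimum inhibitory concentration (MIC) taken as the lowest level needed to inhibit bacterial growth; isoniazid and pyrazinamide served as reference drugs.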

Neisseria gonorrhoeae = assay: Antibacterial activity against Neisseria gonorrhoeae; assay type: functional
Escherichia coli = assay: Antibacterial activity against Escherichia coli; assay type: functional
Klebsiella pneumoniae = assay: Antibacterial activity against Klebsiella pneumoniae; assay type: functional
Citrobacter braakii = assay: Antibacterial activity against Citrobacter braakii; assay type: functional
Proteus vulgaris = assay: Antibacterial activity against Proteus vulgaris; assay type: functional
Serratia marcescens = assay: Antibacterial activity against Serratia marcescens; assay type: functional
Shigella flexneri = assay: Antibacterial activity against Shigella flexneri; assay type: functional
Pseudomonas aeruginosa = assay: Antibacterial activity against Pseudomonas aeruginosa; assay type: functional
Staphylococcus aureus [2] = assay: Antibacterial activity against Staphylococcus aureus; assay type: functional
Staphylococcus aureus [3] = assay: Antibacterial activity against methicillin resistant Staphylococcus aureus; assay type: functional
Trichophyton rubrum = assay: Antifungal activity against Trichophyton rubrum; assay type: functional
Nannizzia gypsea = assay: Antifungal activity against Trichophyton gypseum; assay type: functional
Trichophyton tonsurans = assay: Antifungal activity against Trichophyton tonsurans; assay type: functional
Trichophyton violaceum = assay: Antifungal activity against Trichophyton violaceum; assay type: functional
[4] = tested on: Trichophyton interdigitale; assay: Antifungal activity against Trichophyton mentagrophytes var. interdigitale; assay type: functional
Epidermophyton floccosum = assay: Antifungal activity against Epidermophyton floccosum; assay type: functional
Microsporum canis = assay: Antifungal activity against Microsporum canis; assay type: functional
Candida albicans = assay: Antifungal activity against Candida albicans; assay type: functional
[5] = Antioxidant activity assessed as trolox equivalent of ABTS radical scavenging activity measured after 1 hr by UV-vis spectrophotometric method; assay type: functional
How it was run: (§1)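 ABTS cation-radical decolorization was read spectrophotometrically as the fall in absorbance after 1 h. Trolox was the reference. TEAC was taken as the ratio of concentration-response slopes, test/Trolox, and IC50 was also derived. Data are mean ± SEM, n = 3.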

Rattus norvegicus [6] = assay: Analgesic activity in rat assessed as prolongation of latency period at 15 mg/kg, ip measured after 1 hr by hot-plate test relative to control; assay type: functional
How it was run: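 Hot-plate test in rats. Compounds were given by intraperitoneal injection. Latency was read at 1 h and, for some compounds, also at 2 h after dosing. Results are expressed as % prolongation of the latent period versus vehicle-treated control. Significance was given as p-values.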

Rattus norvegicus [7] = assay: Antiinflammatory activity in rat model of carrageenan-induced paw edema assessed as inhibition of hind paw swelling at 15 mg/kg, ip measured after 5 hrs; assay type: functional, organism-based
[8] = Antioxidant activity assessed as AAPH scavenging activity by measuring residual fluorescence at 10 uM measured at 1 min interval for 30 mins by ORAC fluorescein assay relative to control; assay type: functional
How it was run: (§2)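 ORAC-FL assay with fluorescein as the probe and AAPH as the peroxyl radical generator. The loss of fluorescence over time was followed, and the result is given as % fluorescence restored at 10 and 50 µM. Each value is the mean of two independent experiments.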

[9] = Antioxidant activity assessed as AAPH scavenging activity by measuring residual fluorescence at 50 uM measured at 1 min interval for 30 mins by ORAC fluorescein assay relative to control; assay type: functional; how it was run: as §2
HeLa = assay: Cytotoxicity against human HeLa cells; assay type: functional, cell-based; conditions: for pIC50: Homo sapiens, HeLa, read-out: IC50
Rattus norvegicus [10] = assay: Antiinflammatory activity in rat model of carrageenan-induced paw edema assessed as inhibition of hind paw swelling at 15 mg/kg, ip measured after 3 hrs relative to control; assay type: functional
Erythrocyte [11] = assay: Antioxidant activity in human erythrocytes assessed as protection against AAPH-induced hemolysis at 50 uM preincubated for 20 mins followed by AAPH addition and measured after 2 hrs by spectrophotometric method relative to control; assay type: functional; conditions: time 140 min, 2.333 h
How it was run: (§3)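 Erythrocyte hemolysis assay with AAPH as the free-radical initiator, testing 50 and 400 µM. Results are expressed as relative protection of membranes against oxidative damage, each the mean of two independent experiments.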

Erythrocyte [12] = assay: Antioxidant activity in human erythrocytes assessed as protection against AAPH-induced hemolysis at 400 uM preincubated for 20 mins followed by AAPH addition and measured after 2 hrs by spectrophotometric method relative to control; assay type: functional; conditions: time 140 min, 2.333 h; how it was run: as §3
[13] = Antioxidant activity assessed as ABTS radical scavenging activity measured after 1 hr by UV-vis spectrophotometric method; assay type: functional; how it was run: as §1
Streptococcus pyogenes = assay: Antibacterial activity against Streptococcus pyogenes; assay type: functional
NHDF = assay: Cytotoxicity against HDF cells; assay type: cell-based, Homo sapiens; conditions: for IC50: nhdf; for pIC50: Homo sapiens, NHDF, read-out: IC50
[14] = Selectivity index, ratio of IC50 for HDF cells to IC50 for human HeLa cells; assay type: toxicity; conditions: HDF cells versus HeLa cells, read-out: Ratio IC50
Rattus norvegicus [15] = assay: Antiinflammatory activity in rat model of carrageenan-induced paw edema assessed as inhibition of hind paw swelling at 15 mg/kg, ip measured after 1 hr relative to control; assay type: functional

SMILES	MIC (Neisseria gonorrhoeae) [µg/mL]	MIC (Escherichia coli) [µg/mL]	MIC (Klebsiella pneumoniae) [µg/mL]	MIC (Citrobacter braakii) [µg/mL]	MIC (Proteus vulgaris) [µg/mL]	MIC (Serratia marcescens) [µg/mL]	MIC (Shigella flexneri) [µg/mL]	MIC (Pseudomonas aeruginosa) [µg/mL]	MIC (Staphylococcus aureus [2]) [µg/mL]	MIC (Trichophyton rubrum) [µg/mL]	MIC (Nannizzia gypsea) [µg/mL]	MIC (Trichophyton tonsurans) [µg/mL]	MIC (Trichophyton violaceum) [µg/mL]	MIC [4] [µg/mL]	MIC (Epidermophyton floccosum) [µg/mL]	MIC (Microsporum canis) [µg/mL]	MIC (Candida albicans)	Activity [5]	Activity (Rattus norvegicus [7])	also measured
Cn1nc(C(F)(F)F)c(N=O)c1-c1ccco1	125 (≈ 510 µM)	> 500	> 500	> 500	> 500	> 500	> 500	> 500	15.6 (≈ 63.6 µM)	12.5 (≈ 51 µM)	50 (≈ 204 µM)	12.5 (≈ 51 µM)	6.25 (≈ 25.5 µM)	25 (≈ 102 µM)	12.5 (≈ 51 µM)	12.5 (≈ 51 µM)	inactive	0.02 equiv	Active	MIC [1]: 12.5 µg/mL (≈ 51 µM); MIC (Staphylococcus aureus [3]): 31.2 µg/mL (≈ 127 µM); Activity (Rattus norvegicus [6]): inactive
Nc1c(C(F)(F)F)n[nH]c1-c1ccccc1																		0.58 equiv and 1.35 equiv	Active	Activity [8]: 63.1% and 59.7%; Activity [9]: 60.2% and 62.8%; Activity (HeLa): Dose-dependent effect; inhibition (Rattus norvegicus [10]): inactive
O=c1c(O)c(-c2ccc(O)c(O)c2)oc2cc(O)cc(O)c12 [QUERCETIN]																				Activity [8]: 87.6%; Activity [9]: 90%; fold change (FC) (Erythrocyte [11]): 0.023; fold change (FC) (Erythrocyte [12]): 0.045
O=C1O[C@H]([C@@H](O)CO)C(O)=C1O [ASCORBIC ACID]																				pIC50 [13]: 4.67
Cl.Nc1c(C(F)(F)F)n[nH]c1-c1ccccc1	62.5	> 250	> 250	> 250	> 250	> 250	> 250	> 250	> 250	> 200	> 200	> 200	> 200	> 200	> 200	> 200	> 200 µg/mL			MIC [1]: 6.2 µg/mL; MIC (Streptococcus pyogenes): > 250 µg/mL; pIC50 [13]: 4.38; fold change (FC) (Erythrocyte [11]): 1.03; fold change (FC) (Erythrocyte [12]): 0.01; pIC50 (HeLa): 5.73; IC50 (NHDF): Not Active; selectivity ratio [14]: > 53.8; inhibition in vivo at 15 mg/kg (Rattus norvegicus [15]): 44.8%; Activity (Rattus norvegicus [6]): 91.8%
Cn1nc(C(F)(F)F)c(N)c1-c1ccco1																		0.04 equiv	Active	
CS(=O)(=O)c1ccc(-n2nc(C(F)(F)F)c(N=O)c2-c2ccccc2)cc1	62.5 (≈ 158 µM)	> 250	> 250	> 250	> 250	> 250	> 250	> 250	> 250	200 (≈ 506 µM)	200 (≈ 506 µM)	> 200	> 200	200 (≈ 506 µM)	200 (≈ 506 µM)	200 (≈ 506 µM)	> 200 µg/mL		Active	MIC (Streptococcus pyogenes): > 250 µg/mL; MIC (Staphylococcus aureus [3]): 31.2 µg/mL (≈ 78.9 µM)
OC(Cn1cncn1)(Cn1cncn1)c1ccc(F)cc1F [FLUCONAZOLE]										6.25 (≈ 20.4 µM)	12.5 (≈ 40.8 µM)	> 100	100 (≈ 327 µM)	> 100		100 (≈ 327 µM)	> 100 µg/mL			
Cc1c(N(C)CS(=O)(=O)O)c(=O)n(-c2ccccc2)n1C [METAMIZOLE]																				inhibition (Rattus norvegicus [15]): inactive; inhibition (Rattus norvegicus [10]): inactive; Activity (Rattus norvegicus [6]): 59.8%
Cc1c(C)c2c(c(C)c1O)CCC(C)(C(=O)O)O2 (stereo not given) [TROLOX]																		1 equiv		pIC50 [13]: 4.70
CCC(C)n1ncn(-c2ccc(N3CCN(c4ccc(OCC5COC(Cn6cncn6)(c6ccc(Cl)cc6Cl)O5)cc4)CC3)cc2)c1=O (stereo not given) [ITRACONAZOLE]										0.06 (≈ 0.085 µM)	0.06 (≈ 0.085 µM)	0.19 (≈ 0.269 µM)	0.19 (≈ 0.269 µM)	0.095 (≈ 0.135 µM)	0.19 (≈ 0.269 µM)	> 100	> 100 µg/mL			
NNC(=O)c1ccncc1 [ISONIAZID]																				MIC [1]: 0.15 µg/mL (≈ 1.09 µM)
Cc1ccc(-c2[nH]nc(C(F)(F)F)c2N)cc1																		1.43 equiv	Active	pIC50 [13]: 4.87
COc1cccc2c1C(=O)c1c(O)c3c(c(O)c1C2=O)C[C@@](O)(C(=O)CO)C[C@@H]3O[C@H]1C[C@H](N)[C@H](O)[C@H](C)O1 [DOXORUBICIN]																				pIC50 (HeLa): 5.37; pIC50 (NHDF): 5.57
Cl.Cn1nc(C(F)(F)F)c(N)c1-c1cccs1	> 250	> 250	> 250	> 250	> 250	> 250	> 250	> 250	> 250	> 200	> 200	> 200	> 200	200	> 200	> 200	> 200 µg/mL	0.1 equiv	Active	MIC [1]: 12.5 µg/mL; MIC (Streptococcus pyogenes): > 250 µg/mL; Activity (HeLa): Dose-dependent effect; pIC50 (HeLa): 4.31; IC50 (NHDF): Not Active; selectivity ratio [14]: > 2.05
CS(=O)(=O)c1ccc(-n2nc(C(F)(F)F)c(N)c2-c2ccccc2)cc1.Cl	250	> 250	> 250	> 250	> 250	> 250	> 250	> 250	> 250									inactive	Active	MIC (Streptococcus pyogenes): > 250 µg/mL; IC50 (HeLa; hela): Not Active; IC50 (NHDF): Not Active
NC(=O)c1cnccn1 [PYRAZINAMIDE]																				MIC [1]: 12.5 µg/mL (≈ 102 µM)
O/N=C1\C(c2ccccc2)=NN(c2ccccc2)C1(O)C(F)(F)F (stereo not given)	31.2 (≈ 93.1 µM)	> 250	> 250	> 250	> 250	> 250	> 250	> 250	31.2 (≈ 93.1 µM)	25 (≈ 74.6 µM)	100 (≈ 298 µM)	50 (≈ 149 µM)	100 (≈ 298 µM)	100 (≈ 298 µM)	100 (≈ 298 µM)	100 (≈ 298 µM)	50 µg/mL (≈ 149 µM)	0.44 equiv	Active	MIC (Streptococcus pyogenes): > 250 µg/mL; MIC (Staphylococcus aureus [3]): 31.2 µg/mL (≈ 93.1 µM); pIC50 [13]: 4.31
CN[C@@H]1[C@H](O)[C@H](NC)[C@H]2O[C@@]3(O)C(=O)C[C@@H](C)O[C@H]3O[C@@H]2[C@H]1O [SPECTINOMYCIN]	15.6 (≈ 46.9 µM)	15.6 (≈ 46.9 µM)	15.6 (≈ 46.9 µM)	31.2 (≈ 93.9 µM)	1.25 (≈ 3.76 µM)	15.6 (≈ 46.9 µM)	7.8 (≈ 23.5 µM)	2.5 (≈ 7.52 µM)	31.2 (≈ 93.9 µM)											
Nc1c(C(F)(F)F)n[nH]c1-c1cccs1																		1.22 equiv and 1.1 equiv	Active	Activity [8]: 52.5% and 52.6%; Activity [9]: 14% and 21.8%
Cc1ccc(-c2c(N)c(C(F)(F)F)nn2-c2ccc(S(N)(=O)=O)cc2)cc1.Cl	250	> 250	> 250	> 250	> 250	> 250	> 250	> 250	> 250	200	> 200	> 200	> 200	200	200	200	> 200 µg/mL		Active	MIC (Streptococcus pyogenes): > 250 µg/mL; Activity [8]: 14.6%; Activity [9]: 47.1%; fold change (FC) (Erythrocyte [11]): 1.18; fold change (FC) (Erythrocyte [12]): 1.17; Activity (Rattus norvegicus [6]): inactive
CC[C@@]1(O)C(=O)OCc2c1cc1n(c2=O)Cc2cc3ccccc3nc2-1 [CAMPTOTHECIN]																				pIC50 (HeLa): 5.78; pIC50 (NHDF): 5.27; selectivity ratio [14]: 3.24
